In ChEMBL document CHEMBL2176934 (J Med Chem, 2012):
The source made the active and inactive calls. The rule behind the calls is not given here.

Legend:
[1] = target: T1, Lysophosphatidic acid receptor 3 (Homo sapiens) (UniProt Q9UBY5); assay: Antagonist activity at human recombinant LPA3 expressed in chem-1 cells assessed as inhibition of LPA-induced intracellular calcium mobilization at 30 uM incubated for 30 mins prior to LPA-challenge measured over 100 secs by FLIPR assay; type: functional, cell-based
T1 sequence (whole entry): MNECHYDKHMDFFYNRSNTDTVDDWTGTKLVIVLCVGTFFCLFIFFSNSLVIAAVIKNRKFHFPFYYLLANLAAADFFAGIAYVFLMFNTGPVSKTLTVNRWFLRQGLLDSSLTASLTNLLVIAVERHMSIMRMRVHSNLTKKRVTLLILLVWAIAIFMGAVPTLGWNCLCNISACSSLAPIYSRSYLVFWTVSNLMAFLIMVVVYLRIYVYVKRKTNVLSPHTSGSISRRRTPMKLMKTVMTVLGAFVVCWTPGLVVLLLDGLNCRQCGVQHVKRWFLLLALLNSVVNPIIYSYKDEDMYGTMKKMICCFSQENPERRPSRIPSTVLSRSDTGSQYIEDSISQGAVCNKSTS
Procedure, shortened: (§1)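 Calcium-optimized Chem-1 cells stably expressing human LPA1 or LPA3 (parental line with ionomycin as counterscreen), seeded 10,000/well the day before. Calcium-4 dye in HBSS/20 mM HEPES/2.5 mM probenecid loaded 30 min at 37 °C; compound added, 30 min at room temperature in the dark; LPA (18:1) 1 μM final. Peak fluorescence read over 100 s; IC50 from 10-concentration 4-parameter logistic fit, mean of at least three runs.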

[2] = Inhibition of Cytochrome P450; type: ADME
[3] = target: Voltage-gated inwardly rectifying potassium channel KCNH2 (Homo sapiens, UniProt Q12809); assay: Inhibition of human ERG
[4] = Inhibition of LPA-induced proliferation of HLF incubated for 1 hr prior to LPA-challenge measured after 48 hrs by BrdU incorporation assay; details: Homo sapiens
[5] = target: T2, Lysophosphatidic acid receptor 1 (Homo sapiens, UniProt Q92633); assay: Antagonist activity at human recombinant LPA1 expressed in chem-1 cells assessed as inhibition of LPA-induced intracellular calcium mobilization incubated for 30 mins prior to LPA-challenge measured over 100 secs by FLIPR assay; type: functional, cell-based; procedure, shortened: as §1
[6] = target: T2, Lysophosphatidic acid receptor 1; assay: Antagonist activity at human recombinant LPA1 expressed in chem-1 cells assessed as inhibition of LPA-induced intracellular calcium mobilization at 30 uM incubated for 30 mins prior to LPA-challenge measured over 100 secs by FLIPR assay; type: functional, cell-based; procedure, shortened: as §1
[7] = target: T2, Lysophosphatidic acid receptor 1; assay: Antagonist activity at LPA1 in human lung fibroblasts assessed as inhibition of LPA-induced contraction after 18 hrs by 3D collagen gel contraction assay; type: functional
Procedure, shortened: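 NHLFs (healthy nonsmoking donors, passages 5–9) at 2.5 × 10⁵ cells/well, mixed 1:4 with collagen lattice; gels polymerized 2 h at 37 °C, then basal medium with 0.1% FBS, 0.1% fatty acid-free BSA and vehicle or antagonist added. Gels detached, LPA (18:1) 15 μM added; after 18 h, contraction quantified by gel disc weight.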

Voltage-gated inwardly rectifying potassium channel KCNH2, sequence (Q12809 whole entry): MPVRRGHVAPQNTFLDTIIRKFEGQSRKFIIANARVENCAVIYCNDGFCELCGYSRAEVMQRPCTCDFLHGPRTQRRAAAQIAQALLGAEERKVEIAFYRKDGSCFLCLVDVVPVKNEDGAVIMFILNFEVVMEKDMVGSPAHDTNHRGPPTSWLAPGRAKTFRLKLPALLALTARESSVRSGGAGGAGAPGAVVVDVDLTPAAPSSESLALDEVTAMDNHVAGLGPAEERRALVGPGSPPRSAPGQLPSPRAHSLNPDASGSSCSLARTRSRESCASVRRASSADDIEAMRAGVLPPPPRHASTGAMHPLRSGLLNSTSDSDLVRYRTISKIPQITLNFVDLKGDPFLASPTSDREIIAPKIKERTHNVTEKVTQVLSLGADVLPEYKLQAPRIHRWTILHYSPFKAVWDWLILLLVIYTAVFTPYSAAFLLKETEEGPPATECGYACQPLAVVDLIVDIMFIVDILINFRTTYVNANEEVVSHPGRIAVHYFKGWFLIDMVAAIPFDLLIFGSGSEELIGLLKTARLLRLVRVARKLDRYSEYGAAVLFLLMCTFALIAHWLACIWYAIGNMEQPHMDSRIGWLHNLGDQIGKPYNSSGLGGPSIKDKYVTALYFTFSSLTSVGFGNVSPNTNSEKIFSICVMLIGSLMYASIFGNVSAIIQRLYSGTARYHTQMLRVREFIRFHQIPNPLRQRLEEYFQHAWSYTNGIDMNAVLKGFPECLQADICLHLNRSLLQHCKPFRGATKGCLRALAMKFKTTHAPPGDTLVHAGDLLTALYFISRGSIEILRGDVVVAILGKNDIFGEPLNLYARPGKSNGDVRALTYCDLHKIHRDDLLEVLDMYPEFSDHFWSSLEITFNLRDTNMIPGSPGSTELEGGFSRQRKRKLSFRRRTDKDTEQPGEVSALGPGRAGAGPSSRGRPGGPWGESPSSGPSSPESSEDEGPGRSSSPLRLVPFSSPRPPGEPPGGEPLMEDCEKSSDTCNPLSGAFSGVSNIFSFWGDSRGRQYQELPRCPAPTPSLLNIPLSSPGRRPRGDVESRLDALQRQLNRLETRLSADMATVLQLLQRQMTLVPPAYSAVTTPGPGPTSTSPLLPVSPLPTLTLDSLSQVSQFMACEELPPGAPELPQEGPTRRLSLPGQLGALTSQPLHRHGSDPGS
T2 sequence (Q92633 whole entry): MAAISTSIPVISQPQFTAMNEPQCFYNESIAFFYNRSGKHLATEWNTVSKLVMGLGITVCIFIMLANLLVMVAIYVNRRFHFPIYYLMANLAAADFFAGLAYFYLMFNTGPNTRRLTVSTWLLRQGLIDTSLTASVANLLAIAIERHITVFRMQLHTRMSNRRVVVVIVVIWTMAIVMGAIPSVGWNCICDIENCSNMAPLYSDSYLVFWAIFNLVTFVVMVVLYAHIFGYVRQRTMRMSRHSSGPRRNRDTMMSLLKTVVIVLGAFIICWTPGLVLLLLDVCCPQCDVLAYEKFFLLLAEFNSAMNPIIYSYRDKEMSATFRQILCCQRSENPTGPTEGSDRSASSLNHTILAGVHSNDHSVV

SMILES | inhibition [1] | inhibition (INH) [2] | IC50 [5] | inhibition [6] | inhibition [7] | inhibition (INH) [3] | IC50 [4]
Cc1nnn(-c2ccc(-c3ccc(C4(C(=O)O)CC4)cc3)cc2)c1NC(=O)O[C@H](C)c1cccc(C(F)(F)F)c1 |  | Not Active |  |  |  | Not Active | 1200 nM
C[C@@H](OC(=O)Nc1c(-c2ccc(-c3ccc(C4(C(=O)O)CC4)cc3)cc2)cnn1C)c1ccccc1 |  | Not Active | 21 nM |  |  | Not Active | 2.6 nM
C[C@@H](OC(=O)Nc1c(-c2ccc(-c3ccc(C4(C(=O)O)CC4)cc3)cc2)cnn1C)c1ccccc1F |  | Not Active |  |  |  | Not Active | 4.5 nM
C[C@H](OC(=O)Nc1c(-c2ccc(-c3ccc(C4(C(=O)O)CC4)cc3)cc2)nnn1C)c1cccc(C(F)(F)F)c1 |  | Not Active |  |  |  | Not Active | 
Cn1ncc(-c2ccc(-c3ccc(C4(C(=O)O)CC4)cc3)cc2)c1NC(=O)OC1COC1 | 0% | Not Active |  | 0% |  | Not Active | 
COc1ccc(-c2cnn(C)c2NC(=O)O[C@H](C)c2ccccc2)cc1 |  | Not Active |  |  |  | Not Active | 
C[C@@H](OC(=O)Nc1c(-c2ccc(-c3ccc(C4(C(=O)O)CC4)cc3)cc2)nnn1C)c1ccccc1 |  | Not Active |  |  |  | Not Active | 3 nM
Cc1nnn(-c2ccc(-c3ccc(C4(C(=O)NS(C)(=O)=O)CC4)cc3)cc2)c1NC(=O)O[C@H](C)c1ccccc1 | 7% | Not Active | 32 nM |  |  | Not Active | 60 nM
C[C@@H](OC(=O)Nc1c(-c2ccc(-c3ccc(C4(C(=O)O)CC4)cc3)cc2F)nnn1C)c1ccccc1 |  | Not Active |  |  |  | Not Active | 2 nM
C[C@@H](OC(=O)Nc1c(-c2ccc(CC(=O)O)cc2)cnn1C)c1ccccc1 |  | Not Active |  |  |  | Not Active | 
Cc1nnn(-c2ccc(-c3ccc(C4(C(=O)O)CC4)cc3)cc2)c1NC(=O)O[C@H](C)C(C)C | 17% | Not Active |  |  |  | Not Active | 60 nM
C[C@@H](OC(=O)Nc1nncn1-c1ccc(-c2ccc(C3(C(=O)O)CC3)cc2)cc1)c1ccccc1 | 17% | Not Active |  | 11% |  | Not Active | 
CC[C@@H](C)OC(=O)Nc1c(-c2ccc(-c3ccc(C4(C(=O)O)CC4)cc3)cc2)cnn1C | 0% | Not Active |  |  |  | Not Active | 48 nM
Cc1nnn(-c2ccc(-c3ccc(C4(C(=O)O)CC4)cc3)cc2)c1NC(=O)O[C@H](C)c1ccccc1F | 42% | Not Active |  |  |  | Not Active | 21 nM
Cn1ncc(-c2ccc(-c3ccc(C4(C(=O)O)CC4)cc3)cc2)c1NC(=O)OC1CCC1 | 13.7% | Not Active |  |  |  | Not Active | 192 nM
Cc1nnn(-c2ccc(-c3ccc(C4(c5nnn[nH]5)CC4)cc3)cc2)c1NC(=O)O[C@H](C)c1ccccc1 | 28% | Not Active | 23 nM |  |  | Not Active | 105 nM
C[C@@H](OC(=O)Nc1cnnn1-c1ccc(-c2ccc(C3(C(=O)O)CC3)cc2)cc1)c1ccccc1 | 23% | Not Active |  |  |  | Not Active | 40 nM
C[C@@H](OC(=O)Nc1nnn(C)c1-c1ccc(-c2ccc(C3(C(=O)O)CC3)cc2)cc1)c1ccccc1 | 10% | Not Active |  | 12% |  | Not Active | 
Cc1nnn(-c2ccc(-c3ccc(C4(C(=O)O)CC4)cc3)cc2)c1NC(=O)O[C@H](C)c1ccccc1C(F)(F)F | 55% | Not Active |  |  |  | Not Active | 77 nM
CC(OC(=O)Nc1c(-c2ccc(-c3ccc(C4(C(=O)O)CC4)cc3)cc2)cnn1C)c1ccc(F)cc1 (racemic) |  | Not Active |  |  |  | Not Active | 5 nM
C[C@@H](OC(=O)Nc1c(-c2ccc(-c3ccc(C4(C(=O)NS(C)(=O)=O)CC4)cc3)cc2)nnn1C)c1cccc(C(F)(F)F)c1 |  | Not Active | 24 nM |  | inactive | Not Active | 331 nM
CC[C@@H](C)OC(=O)Nc1c(C)nnn1-c1ccc(-c2ccc(C3(C(=O)O)CC3)cc2)cc1 | 0% | Not Active |  |  |  | Not Active | 178 nM
CCOC(=O)C1(c2ccc(-c3ccc(-c4cnn(C)c4NC(=O)O[C@H](C)c4ccccc4)cc3)cc2)CC1 |  | Not Active |  | 65% |  | Not Active | 

Second part, led by results:

inhibition [1] | inhibition (INH) [2] | IC50 [5] | inhibition [6] | inhibition [7] | SMILES | inhibition (INH) [3] | IC50 [4]
24% | Not Active |  |  |  | CC(C)[C@@H](C)OC(=O)Nc1c(-c2ccc(-c3ccc(C4(C(=O)O)CC4)cc3)cc2)nnn1C | Not Active | 20 nM
 | Not Active |  |  |  | C[C@H](OC(=O)Nc1c(-c2ccccc2F)cnn1C)c1ccccc1Cl | Not Active | 
 | Not Active |  |  |  | C[C@@H](OC(=O)Nc1c(-c2ccc(-c3ccc(CC(=O)O)cc3)cc2)nnn1C)c1ccccc1 | Not Active | 60 nM
9% | Not Active |  |  |  | CC(C)[C@@H](C)OC(=O)Nc1c(-c2ccc(-c3ccc(C4(C(=O)O)CC4)cc3)cc2)cnn1C | Not Active | 30 nM
 | Not Active | 41 nM |  |  | C[C@@H](OC(=O)Nc1c(-c2ccc(-c3ccc(C4(C(=O)O)CC4)cc3)cc2)cnn1C)c1cccc(C(F)(F)F)c1 | Not Active | 37 nM
 | Not Active |  |  |  | C[C@@H](OC(=O)Nc1c(-c2ccc(C3CCC(CC(=O)O)CC3)cc2)nnn1C)c1ccccc1 (mixture of isomers) | Not Active | 7 nM
 | Not Active |  |  |  | C[C@@H](OC(=O)Nc1c(-c2ccc(-c3ccccc3)cc2)cnn1C)c1ccccc1 | Not Active | 
 | Not Active | 17 nM |  |  | C[C@@H](OC(=O)Nc1c(-c2ccc(-c3ccc(C4(C(=O)O)CC4)cc3)cc2)nnn1C)c1cccc(C(F)(F)F)c1 | Not Active | 74 nM
 | Not Active |  | 65% |  | C[C@@H](OC(=O)Nc1c(-c2ccccc2)cnn1C)c1ccccc1 | Not Active | 
 | Not Active |  |  |  | C[C@@H](OC(=O)Nc1c(-c2ccc(-c3ccc(CC(=O)O)cc3)cc2)cnn1C)c1ccccc1 | Not Active | 47 nM
26% | Not Active |  |  |  | Cc1nnn(-c2ccc(-c3ccc(C4(C(=O)O)CC4)cc3)cc2)c1NC(=O)OC(C)C1CCC1 (racemic) | Not Active | 189 nM
63% | Not Active | 42 nM |  |  | CCc1nnn(-c2ccc(-c3ccc(C4(C(=O)O)CC4)cc3)cc2)c1NC(=O)O[C@H](C)c1ccccc1 | Not Active | 16 nM
 | Not Active |  |  |  | C[C@@H](OC(=O)Nc1c(-c2ccc(-c3ccc(C4(C(=O)NS(C)(=O)=O)CC4)cc3)cc2)nnn1C)c1ccccc1 | Not Active | 4 nM
0% | Not Active |  |  |  | Cc1nnn(-c2ccc(-c3ccc(C4(C(=O)O)CC4)cc3)cc2)c1NC(=O)OC(C)(C)C | Not Active | 1620 nM
3% | Not Active |  | 41% |  | Cc1nnn(-c2ccc(-c3ccc(CC(=O)O)cc3)cc2)c1NC(=O)O[C@H](C)c1ccccc1 | Not Active | 
